Screening data as filed in PubChem.
Compounds with a hit are over-represented: about 2.4% of the library has one in this group of screens.
NPY-Y2 PAM-ag: NPY-Y2 potentiators or agonists, primary screen, cell-based; Neuropeptide Y receptor type 2 (Homo sapiens), P49146; cells expressing NPY-Y2, potentiator/agonist read-out; activation, % at 3.6 µM; 220,000 tested, 0.45% active; AID 1359, 2008; in the data active = activation above about 27%;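 also: cells stimulated with NPY near EC25 plus isoproterenol at EC100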
S1P4 antagonist: S1P4 receptor antagonists, primary screen, cell-based. S1P4-expressing cells, antagonist mode, reporter read-out. inhibition, % at 4.98 µM. 220,000 tested, 0.26% active. Sphingosine 1-phosphate receptor 4 (Homo sapiens), O95977; in the data active = inhibition above about 29%
S1P4 ag: S1P4 receptor agonists, primary screen, cell-based; Sphingosine 1-phosphate receptor 4 (Homo sapiens), O95977; S1P4-expressing cell line, agonist reporter assay; AID 1509, 2009; 220,000 tested, 0.35% active; activation, % at 4.98 µM; in the data active = activation above about 11%
NPY-Y2 antag: NPY-Y2 receptor antagonists, primary screen, cell-based. Neuropeptide Y receptor type 2 (Homo sapiens), P49146. NPY-Y2 expressing cells, antagonist mode. inhibition, % at 2.7 µM. 140,000 tested, 0.99% active; in the data active = inhibition above about 17%
NPY-Y1 PAM-ag: NPY-Y1 receptor potentiators or agonists, primary screen, cell-based; Neuropeptide Y receptor type 1 (Homo sapiens), P25929; NPY-Y1 expressing cells, potentiator/agonist activation; activation, % at 3.6 µM; 220,000 tested, 0.37% active; AID 1304, 2008; in the data active = activation above about 33%, passing the limit was not always enough;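 also: cells stimulated with NPY at EC10 then isoproterenol at EC100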
Target sequence (P25929 whole entry, looked up): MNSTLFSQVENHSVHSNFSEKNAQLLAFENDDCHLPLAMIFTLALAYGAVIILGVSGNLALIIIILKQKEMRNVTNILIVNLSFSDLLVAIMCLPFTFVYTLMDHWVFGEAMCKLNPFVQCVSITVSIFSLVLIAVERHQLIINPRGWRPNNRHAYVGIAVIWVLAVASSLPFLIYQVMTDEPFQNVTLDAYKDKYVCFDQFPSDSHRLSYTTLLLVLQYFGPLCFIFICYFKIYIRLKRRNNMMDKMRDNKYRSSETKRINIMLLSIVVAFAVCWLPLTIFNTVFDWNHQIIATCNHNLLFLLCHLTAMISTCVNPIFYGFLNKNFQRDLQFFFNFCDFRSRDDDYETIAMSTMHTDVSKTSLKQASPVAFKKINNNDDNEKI
NPY-Y1 antag: NPY-Y1 receptor antagonists, primary screen, cell-based; Neuropeptide Y receptor type 1 (Homo sapiens), P25929; HEK293-CNG Y1 cells, membrane potential fluorescence; NPY at EC95, then isoproterenol; AID 1040, 2008; 200,000 tested, 1% active; inhibition, % at 3.6 µM;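 active = inhibition above the campaign mean inhibition of all tested compounds plus 3 SD, cut at about 20% in these data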
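System: HEK293 cells with Y1 receptor plus CNG channel / Probe or stimulus: NPY 25 nM then isoproterenol 1 µM plus Ro 20-1724 25 µM / Compound: one concentration, 3.6 µM, in 0.4% DMSO / Schedule: compound incubation 1 h at room temperature, readout 45 min post-stimulation / Measured by: membrane potential fluorescence / Read-out: % inhibition of NPY effect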
Of the large screens only hits and unclear results are named; the others gave an inactive call.

COc1ccc(-c2csc3nc(C)nc(N4CCC(C)CC4)c23)cc1OC	NPY-Y1 antag 20.9 (no result: NPY-Y2 antag)
Cc1ccc(-c2nc(-c3ccccn3)sc2CC(=O)O)cc1	none (no result: NPY-Y2 antag, NPY-Y1 antag)
S=C(NCCc1ccccc1)N/N=C/c1ccc(Cl)cc1	none (no result: NPY-Y2 antag, NPY-Y1 antag)
COc1ccc(/C(O)=C/C(=O)C(=O)NNC(=O)C(O)(c2ccccc2)c2ccccc2)cc1	NPY-Y2 PAM-ag 102.8, NPY-Y1 PAM-ag 110.9
O=C(O)CSC1=NC(=Nc2ccc(Cl)cc2)C2(CCCCC2)N1c1cccc(C(=O)O)c1	none
CCOC(=O)CSc1nnc(-c2ccccc2)o1	none
CC1(C)CC2CC(C)(CN2/C=C2/CCCCC2=O)C1 (centres undefined)	none (no result: NPY-Y2 antag, NPY-Y1 antag)
CC1CCCN(CCCOc2ccc(Br)cc2Cl)C1 (centres undefined)	NPY-Y1 antag 21.1 (no result: NPY-Y2 antag)
N#Cc1nc(COc2ccc(F)cc2)oc1N1CCC(Cc2ccccc2)CC1	NPY-Y2 antag 37.4, NPY-Y1 antag 31.7
CCOC(=O)CCc1c(C)c2ccc(OCC)c(C)c2oc1=O	NPY-Y2 antag 29.0, NPY-Y1 antag 33.2
CC(=O)NNC(=O)c1nc(-c2ccccc2)c(C)o1	none (no result: NPY-Y2 antag, NPY-Y1 antag)
CCOC(=O)N1CCN(C(=O)c2cn(CC)c3ccc(S(=O)(=O)N4CCCCC4)cc3c2=O)CC1	none (no result: NPY-Y2 antag)
O=C(c1ccc2c(c1)OCO2)N(CC1CCCO1)C1(C(=O)NC2CCCCC2)CCCCC1 (centres undefined)	NPY-Y2 antag 29.4, NPY-Y1 antag 21.9
Cc1cccc(C)c1NC(=S)NCCSc1ccc(Cl)cc1	none (no result: NPY-Y2 antag)
Cc1ccccc1OCCN1CCC(Cc2ccccc2)CC1	none (no result: NPY-Y2 antag)
CCC(C)NS(=O)(=O)c1ccc(S(=O)(=O)N(CCc2ccc(OC)c(OC)c2)Cc2cccs2)cc1 (centres undefined)	NPY-Y2 antag 31.1, NPY-Y1 antag 35.1
Cc1ccccc1N1CCN(C(=O)c2ccccc2NC(=O)c2ccccc2C(=O)O)CC1	none (no result: NPY-Y2 antag)
Cc1ccc(NC(=O)NC(=O)CN2C(=O)NC3(CCCCCCC3)C2=O)c(C)c1	NPY-Y1 PAM-ag 40
COc1ccc(NS(=O)(=O)c2cc(NC(=O)c3cccnc3Cl)ccc2N2CCCC2)cc1	none (no result: NPY-Y2 antag, NPY-Y1 antag)
COC(=O)CSc1nnc(-c2ccc(S(=O)(=O)NCc3ccccc3Cl)cc2)o1	NPY-Y2 PAM-ag 81, NPY-Y1 PAM-ag 80
C=CCn1c(SCC(=O)Nc2sccc2C(N)=O)nc2ccccc2c1=O	none
Cc1cc(NC(=O)CSc2nnc(N)s2)c([N+](=O)[O-])cc1C	none (no result: NPY-Y2 antag)
N#C/C(=C(/O)c1ccco1)c1nc2ccccc2s1	none
O=S(=O)(Nc1nc(SCc2ccc(Cl)cc2)n[nH]1)c1ccccc1	none (no result: NPY-Y2 antag, NPY-Y1 antag)
NC(=O)c1cccn1Cc1cccc(Cl)c1	NPY-Y2 PAM-ag 33.1, NPY-Y1 PAM-ag 94.9
O=c1c2[nH]c3cccc(Cl)c3c2ncn1Cc1ccco1	none (no result: NPY-Y2 antag, NPY-Y1 antag)
O=C1c2ccccc2-c2onc3ccc(NCc4ccco4)c1c23	NPY-Y2 PAM-ag 53, NPY-Y1 PAM-ag 53
COC(=O)CSc1nnc(-c2ccc(S(=O)(=O)NCc3cccs3)cc2)o1	NPY-Y2 PAM-ag 84, NPY-Y1 PAM-ag 101
CSc1nc(-c2ccco2)nn1S(=O)(=O)c1ccccc1	NPY-Y1 antag 23.6
N=c1c(C(=O)NCc2ccco2)cc2c(=O)n3ccccc3nc2n1Cc1ccc(Cl)cc1	NPY-Y2 antag 25, NPY-Y1 antag 36
CCN(CC)CCC(=O)NC(C)(C)Cc1ccc(O)cc1	NPY-Y1 PAM-ag 37
CNCc1ccccc1OCC(=O)Nc1ccccc1OC	NPY-Y2 PAM-ag 37, NPY-Y1 PAM-ag 105
O=C(Nc1nnc(-c2ccc(Cl)s2)o1)C1CC1	none (no result: NPY-Y2 antag)
Cc1ccccc1NC(=S)N(Cc1ccco1)C(C)c1ccccn1 (centres undefined)	none (no result: NPY-Y2 antag)
